# Data as given in ChEMBL document CHEMBL1141093, “Metabolic regio- and stereoselectivity of cytochrome P450 2D6 towards 3,4-methylenedioxy-N-alkylamphetamines: in silico predictions and experimental validation” (J Med Chem, 2005).
# B1: Cytochrome P450 2D6 (Homo sapiens) (protein)
# chain: MGLEALVPLAVIVAIFLLLVDLMHRRQRWAARYPPGPLPLPGLGNLLHVDFQNTPYCFDQLRRRFGDVFSLQLAWTPVVVLNGLAAVREALVTHGEDTADRPPVPITQILGFGPRSQGVFLARYGPAWREQRRFSVSTLRNLGLGKKSLEQWVTEEAACLCAAFANHSGRPFRPNGLLDKAVSNVIASLTCGRRFEYDDPRFLRLLDLAQEGLKEESGFLREVLNAVPVLLHIPALAGKVLRFQKAFLTQLDELLTEHRMTWDPAQPPRDLTEAFLAEMEKAKGNPESSFNDENLRIVVADLFSAGMVTTSTTLAWGLLLMILHPDVQRRVQQEIDDVIGQVRRPEMGDQAHMPYTTAVIHEVQRFGDIVPLGVTHMTSRDIEVQGFRIPKGTTLITNLSSVLKDEAVWEKPFRFHPEHFLDAQGHFVKPEAFLPFSAGRRACLGEPLARMELFLFFTSLLQHFSFSVPTGQPRPSHHGVFAFLVSPSPYELCAVPR
# Tests used:
# Cytochrome P450 2D6 [1] = target: Cytochrome P450 2D6 (Homo sapiens, UniProt P10635); test: Vmax for oxidation to 3,4-OH-MA by cytochrome P450 2D6 (wild type pSP19T7LT); expressed in 10E5 fluorescence units min-1 nmol-1 CYP; format: ADME
# Procedure, shortened: (§1)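 E. coli membranes expressing His-tagged wild-type or Phe120Ala CYP2D6 (25 nM CYP) were incubated in 50 mM KPi pH 7.4 with 5 mM MgCl2. Substrate was tested at 10 concentrations, 0–200 µM. After 5 min preincubation at 37 °C, an NADPH-regenerating system was added (0.2 mM NADPH final). Reactions ran 10 min and were stopped with HClO4. Products were separated by C18 HPLC and read by fluorescence (ex 280/em 320 nm). Km and Vmax came from nonlinear regression of peak areas; at least two independent experiments.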
# Cytochrome P450 2D6 [2] = target: T1, Cytochrome P450 2D6 (Homo sapiens, UniProt P10635, F120A); test: Vmax for oxidation to N-OH-MDMA by cytochrome P450 2D6 (Phe120Ala mutant); expressed in 10E5 fluorescence units min-1 nmol-1 CYP; format: ADME; procedure, shortened: as §1
# T1 sequence (P10635 whole entry F120A): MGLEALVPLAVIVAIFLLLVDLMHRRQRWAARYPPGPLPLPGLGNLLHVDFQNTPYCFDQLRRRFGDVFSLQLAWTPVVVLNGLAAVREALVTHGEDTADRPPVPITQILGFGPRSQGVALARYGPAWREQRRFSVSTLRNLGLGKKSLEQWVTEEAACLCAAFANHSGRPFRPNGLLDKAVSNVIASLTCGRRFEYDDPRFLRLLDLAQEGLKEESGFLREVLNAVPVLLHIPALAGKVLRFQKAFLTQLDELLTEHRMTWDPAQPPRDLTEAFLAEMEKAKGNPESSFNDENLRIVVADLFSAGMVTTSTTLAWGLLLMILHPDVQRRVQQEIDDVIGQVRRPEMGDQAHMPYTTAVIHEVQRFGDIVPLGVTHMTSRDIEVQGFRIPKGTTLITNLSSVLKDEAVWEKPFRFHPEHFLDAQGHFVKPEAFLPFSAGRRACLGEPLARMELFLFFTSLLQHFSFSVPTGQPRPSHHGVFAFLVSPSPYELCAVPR
# Cytochrome P450 2D6 [3] = target: T1, Cytochrome P450 2D6; test: Vmax for oxidation to 3,4-OH-MA by cytochrome P450 2D6 (Phe120Ala mutant); expressed in 10E5 fluorescence units min-1 nmol-1 CYP; format: ADME; procedure, shortened: as §1
# Cytochrome P450 2D6 [4] = target: T1, Cytochrome P450 2D6; test: Vmax for oxidation to 3,4-OH-MA by cytochrome P450 2D6 (Phe120Ala mutant); expressed as 10E5 fluorescence units min-1 nmol-1 CYP; expressed in 10E5 fluorescence units min-1 nmol-1 CYP; format: ADME; procedure, shortened: as §1
# CNC(C)Cc1ccc2c(c1)OCO2 [5] = test: (§2) Michaelis-Menten constant for oxidation to 3,4-OH-MA by cytochrome P450 2D6 (Phe120Ala mutant); format: ADME, Homo sapiens; procedure, shortened: as §1
# CCNC(C)Cc1ccc2c(c1)OCO2 [6] = test: as §2; format: ADME, Homo sapiens; procedure, shortened: as §1
# [7] = test system: CN[C@@H](C)Cc1ccc2c(c1)OCO2; test: as §2; format: ADME, Homo sapiens; procedure, shortened: as §1
# CCCNC(C)Cc1ccc2c(c1)OCO2 [8] = test: as §2; format: ADME, Homo sapiens; procedure, shortened: as §1
# [9] = test system: CN[C@H](C)Cc1ccc2c(c1)OCO2; test: as §2; format: ADME, Homo sapiens; procedure, shortened: as §1
# CNC(C)Cc1ccc2c(c1)OCO2 [10] = test: (§3) Michaelis-Menten constant for oxidation to MDA by cytochrome P450 2D6 (Phe120Ala mutant); format: ADME, Homo sapiens; procedure, shortened: as §1
# CCNC(C)Cc1ccc2c(c1)OCO2 [11] = test: as §3; format: ADME, Homo sapiens; procedure, shortened: as §1
# [12] = test system: CN[C@@H](C)Cc1ccc2c(c1)OCO2; test: as §3; format: ADME, Homo sapiens; procedure, shortened: as §1
# CCCNC(C)Cc1ccc2c(c1)OCO2 [13] = test: as §3; format: ADME, Homo sapiens; procedure, shortened: as §1
# [14] = test system: CN[C@H](C)Cc1ccc2c(c1)OCO2; test: as §3; format: ADME, Homo sapiens; procedure, shortened: as §1
# CNC(C)Cc1ccc2c(c1)OCO2 [15] = test: (§4) Michaelis-Menten constant for oxidation to N-OH-MDMA by cytochrome P450 2D6 (Phe120Ala mutant); format: ADME, Homo sapiens; procedure, shortened: as §1
# CCNC(C)Cc1ccc2c(c1)OCO2 [16] = test: as §4; format: ADME, Homo sapiens; procedure, shortened: as §1
# [17] = test system: CN[C@@H](C)Cc1ccc2c(c1)OCO2; test: as §4; format: ADME, Homo sapiens; procedure, shortened: as §1
# CCCNC(C)Cc1ccc2c(c1)OCO2 [18] = test: as §4; format: ADME, Homo sapiens; procedure, shortened: as §1
# [19] = test system: CN[C@H](C)Cc1ccc2c(c1)OCO2; test: as §4; format: ADME, Homo sapiens; procedure, shortened: as §1
# [20] = substrate: CN[C@@H](C)Cc1ccc2c(c1)OCO2; test: (§5) Michaelis-Menten constant for oxidation to 3,4-OH-MA by cytochrome P450 2D6 (wild type pSP19T7LT); format: ADME, Homo sapiens; procedure, shortened: as §1
# [21] = substrate: CN[C@H](C)Cc1ccc2c(c1)OCO2; test: as §5; format: ADME, Homo sapiens; procedure, shortened: as §1
# [22] = substrate: CNC(C)Cc1ccc2c(c1)OCO2; test: as §5; format: ADME, Homo sapiens; procedure, shortened: as §1
# [23] = substrate: CCCNC(C)Cc1ccc2c(c1)OCO2; test: as §5; format: ADME, Homo sapiens; procedure, shortened: as §1
molecule,measurement,setting,value
CCNC(C)Cc1ccc2c(c1)OCO2 (stereo not drawn),Vmax,Cytochrome P450 2D6 [1],1.2
same,Vmax,Cytochrome P450 2D6 [2],1.4
same,Vmax,Cytochrome P450 2D6 [3],2.9
CN[C@@H](C)Cc1ccc2c(c1)OCO2,Vmax,Cytochrome P450 2D6 [2],8.4
same,Vmax,Cytochrome P450 2D6 [4],2.4
CCCNC(C)Cc1ccc2c(c1)OCO2 (stereo not drawn),Vmax,Cytochrome P450 2D6 [1],1.3
same,Vmax,Cytochrome P450 2D6 [2],3
same,Vmax,Cytochrome P450 2D6 [3],7.5
CN[C@H](C)Cc1ccc2c(c1)OCO2,Vmax,Cytochrome P450 2D6 [1],1.2
same,Vmax,Cytochrome P450 2D6 [2],10.7
same,Vmax,Cytochrome P450 2D6 [3],2.4
CNC(C)Cc1ccc2c(c1)OCO2 (stereo not drawn) [MIDOMAFETAMINE],Vmax,Cytochrome P450 2D6 [1],1.2
same,Vmax,Cytochrome P450 2D6 [3],2.2
Cytochrome P450 2D6 (Homo sapiens; F120A),Km,CNC(C)Cc1ccc2c(c1)OCO2 [5],11.8 µM
same,Km,CCNC(C)Cc1ccc2c(c1)OCO2 [6],3.3 µM
same,Km,[7],4.9 µM
same,Km,CCCNC(C)Cc1ccc2c(c1)OCO2 [8],5.2 µM
same,Km,[9],13.2 µM
same,Km,CNC(C)Cc1ccc2c(c1)OCO2 [10],14.5 µM
same,kcat,CNC(C)Cc1ccc2c(c1)OCO2 [10],0.0583 s⁻¹
same,Km,CCNC(C)Cc1ccc2c(c1)OCO2 [11],4.5 µM
same,kcat,CCNC(C)Cc1ccc2c(c1)OCO2 [11],0.07 s⁻¹
same,Km,[12],10.3 µM
same,kcat,[12],0.0633 s⁻¹
same,Km,CCCNC(C)Cc1ccc2c(c1)OCO2 [13],9.1 µM
same,kcat,CCCNC(C)Cc1ccc2c(c1)OCO2 [13],0.122 s⁻¹
same,Km,[14],26.1 µM
same,kcat,[14],0.0983 s⁻¹
same,Km,CNC(C)Cc1ccc2c(c1)OCO2 [15],11.2 µM
same,Km,CCNC(C)Cc1ccc2c(c1)OCO2 [16],5.7 µM
same,Km,[17],6.9 µM
same,Km,CCCNC(C)Cc1ccc2c(c1)OCO2 [18],28 µM
same,Km,[19],20.6 µM
B1,Km,[20],3.3 µM
same,kcat,[20],0.02 s⁻¹
same,Km,[21],2.7 µM
same,Km,[22],1.9 µM
same,Km,[23],1 µM
